According to ChEMBL document CHEMBL2417536, “New pyridazine-fluorine derivatives: synthesis, chemistry and biological activity. Part II” (2013):
≈ marks a conversion by molar mass, not a printed value.

How the values were obtained:
Escherichia coli [1] = test: Antibacterial activity against Escherichia coli ATCC 25922 assessed as growth inhibition at 4 mg/disc after 24 hrs by disc diffusion assay; assay type: functional
How it was run: (§1)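 Disc diffusion. Suspension at 0.5 McFarland mixed 1/10 into Mueller Hinton agar. 5 mm sterile filter-paper discs, set in stainless steel cylinders, moistened with compound in chloroform at 4 mg/disc. Plates incubated 24 h at 30 °C; inhibition zone diameter (mm, mean) measured.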

Candida albicans = test: Antifungal activity against Candida albicans ATCC 10231 assessed as growth inhibition at 4 mg/disc after 48 hrs by disc diffusion assay; assay type: functional
How it was run: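 Candida albicans suspension at 0.5 McFarland mixed 1/10 into Sabouraud agar. 5 mm filter-paper discs in steel cylinders, loaded with compound in chloroform at 4 mg/disc; nystatin control at 100 µg/disc. Incubated 48 h at 28 °C; inhibition zone diameter (mm) measured.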

Bacillus subtilis [2] = test: Antibacterial activity against Bacillus subtilis assessed as growth inhibition at 4 mg/disc after 24 hrs by disc diffusion assay; assay type: functional; how it was run: as §1
Staphylococcus aureus [3] = test: Antibacterial activity against Staphylococcus aureus ATCC 25923 assessed as growth inhibition at 4 mg/disc after 24 hrs by disc diffusion assay; assay type: functional; how it was run: as §1
Pseudomonas aeruginosa [4] = test: Antibacterial activity against Pseudomonas aeruginosa ATCC 27853 assessed as growth inhibition at 4 mg/disc after 24 hrs by disc diffusion assay; assay type: functional; how it was run: as §1
Kocuria rhizophila [5] = test: Antibacterial activity against Sarcina luteus ATCC 9341 assessed as growth inhibition at 4 mg/disc after 24 hrs by disc diffusion assay; assay type: functional, DC2201; how it was run: as §1
Kocuria rhizophila [6] = test: Antibacterial activity against Sarcina luteus ATCC 9341 assessed as growth inhibition after 24 hrs by broth microdilution assay; assay type: functional; settings: DC2201, 24 h
How it was run: (§2)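 Broth microdilution in Mueller Hinton broth. Inoculum adjusted to 0.5 McFarland. Compounds dissolved in 50% DMSO at 250 mg/mL (stock), then two-fold serial dilutions over 250 to 0.12 mg/mL. Further broth plus 5 µL inoculum added per well. Incubated 24 h at 37 °C, screened twice per organism. MIC is the lowest concentration with no visible growth; chloramphenicol MIC expressed in µg/mL.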

Staphylococcus aureus [7] = test: Antibacterial activity against Staphylococcus aureus ATCC 25923 assessed as growth inhibition after 24 hrs by broth microdilution assay; assay type: functional; settings: ATCC 25923, 24 h; how it was run: as §2
Bacillus subtilis [8] = test: Antibacterial activity against Bacillus subtilis assessed as growth inhibition after 24 hrs by broth microdilution assay; assay type: functional; how it was run: as §2
Bacillus subtilis [9] = test: Antibacterial activity against Bacillus subtilis assessed as growth inhibition at 30 ug/disc after 24 hrs by disc diffusion assay; assay type: functional; settings: read-out: DIZ
How it was run: (§3)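 Chloramphenicol control discs at 30 µg/disc on Mueller Hinton agar seeded 1/10 with 0.5 McFarland suspension. Incubated 24 h at 30 °C; inhibition zone diameter (mm) read.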

Pseudomonas aeruginosa [10] = test: Antibacterial activity against Pseudomonas aeruginosa ATCC 27853 assessed as growth inhibition at 30 ug/disc after 24 hrs by disc diffusion assay; assay type: functional; settings: ATCC 27853, 24 h, read-out: DIZ; how it was run: as §3
Escherichia coli [11] = test: Antibacterial activity against Escherichia coli ATCC 25922 assessed as growth inhibition at 30 ug/disc after 24 hrs by disc diffusion assay; assay type: functional; settings: ATCC 25922, 24 h, read-out: DIZ; how it was run: as §3
Kocuria rhizophila [12] = test: Antibacterial activity against Sarcina luteus ATCC 9341 assessed as growth inhibition at 30 ug/disc after 24 hrs by disc diffusion assay; assay type: functional; settings: DC2201, 24 h, read-out: DIZ; how it was run: as §3
Staphylococcus aureus [13] = test: Antibacterial activity against Staphylococcus aureus ATCC 25923 assessed as growth inhibition at 30 ug/disc after 24 hrs by disc diffusion assay; assay type: functional; settings: ATCC 25923, 24 h, read-out: DIZ
How it was run: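 Disc diffusion. A 0.5 McFarland bacterial suspension was mixed 1/10 with Mueller Hinton agar. Sterile 5 mm filter paper discs, set in sterile steel cylinders, were loaded at 30 µg/disc (the reference antibiotic dose; test compounds were 4 mg/disc in chloroform). Plates were incubated 24 h at 30 °C, and the inhibition zone diameter (mm, mean) was measured.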

Row | Structure (SMILES) | diameter of the inhibition zone (DIZ) (Escherichia coli [1]) [mm] | diameter of the inhibition zone (DIZ) (Candida albicans) [mm] | diameter of the inhibition zone (DIZ) (Bacillus subtilis [2]) [mm] | diameter of the inhibition zone (DIZ) (Staphylococcus aureus [3]) [mm] | diameter of the inhibition zone (DIZ) (Pseudomonas aeruginosa [4]) [mm] | diameter of the inhibition zone (DIZ) (Kocuria rhizophila [5]) [mm] | MIC (Kocuria rhizophila [6]) [µg/mL] | MIC (Staphylococcus aureus [7]) [µg/mL] | MIC (Bacillus subtilis [8]) [µg/mL] | zone of inhibition at 30 µg/disc (Bacillus subtilis [9]) [mm] | zone of inhibition at 30 µg/disc (Pseudomonas aeruginosa [10]) [mm] | zone of inhibition at 30 µg/disc (Escherichia coli [11]) [mm] | zone of inhibition at 30 µg/disc (Kocuria rhizophila [12]) [mm] | zone of inhibition at 30 µg/disc (Staphylococcus aureus [13]) [mm]
1 | O=C(OCC(F)(F)F)[C@H]1C[C@H](C(=O)c2ccc(Cl)cc2)N2N=CC=C[C@@H]12 | 35 | 37 | 33 | 30 | 20 | 58 | – | – | – | – | – | – | – | –
2 | Cc1ccc(C(=O)[C@H]2C[C@H](C(=O)OCC(F)(F)F)[C@@H]3C=CC=NN23)cc1 | 28 | 30 | 39 | 30 | 20 | 59 | 110 (≈ 300 µM) | 3800 (≈ 10400 µM) | 180 (≈ 491 µM) | – | – | – | – | –
3 | CCOC(=O)[C@H]1[C@H](C(F)(F)F)[C@@H]2C=CC=NN2[C@H]1C(=O)c1ccc(F)cc1 | 31 | 29 | 38 | 28 | 21 | 58 | – | – | – | – | – | – | – | –
4 | CCOC(=O)[C@H]1[C@H](C(F)(F)F)[C@@H]2C=CC=NN2[C@H]1C(=O)c1ccc(C)cc1 | 27 | 31 | 38 | 29 | 21 | 61 | 90 (≈ 237 µM) | 4200 (≈ 11000 µM) | 200 (≈ 526 µM) | – | – | – | – | –
5 | CCOC(=O)c1c(C(F)(F)F)c2cccnn2c1C(=O)c1ccc(F)cc1 | 34 | 29 | 31 | 30 | 16 | 41 | – | – | – | – | – | – | – | –
6 | CCOC(=O)c1c(C(F)(F)F)c2cccnn2c1C(=O)c1ccc(Cl)cc1 | 42 | 26 | 38 | 29 | 18 | 44 | – | – | – | – | – | – | – | –
7 | CCOC(=O)c1c(C(F)(F)F)c2cccnn2c1C(=O)c1ccc(C)cc1 | 40 | 32 | 36 | 49 | 19 | 60 | 100 (≈ 266 µM) | 160 (≈ 425 µM) | 220 (≈ 585 µM) | – | – | – | – | –
8 | O=C(OCC(F)(F)F)[C@H]1C[C@H](C(=O)c2ccc(F)cc2)N2N=CC=C[C@@H]12 | 26 | 27 | 31 | 28 | 19 | 55 | – | – | – | – | – | – | – | –
9 | O=C(N[C@H](CO)[C@H](O)c1ccc([N+](=O)[O-])cc1)C(Cl)Cl [CHLORAMPHENICOL] | – | – | – | – | – | – | 0.25 (≈ 0.774 µM) | 0.25 (≈ 0.774 µM) | 0.25 (≈ 0.774 µM) | 25 | 19 | 29 | 30 | 25
